IDE cell inh = inhibitors of human insulin-degrading enzyme in cells; P14735; HEK cells, FAbetaB cleavage, fluorescence polarization; inhibition, % at 5.59 µM; actives 0.41% (n = 320,000);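 active means percent inhibition above the average of all tested compounds plus 3 SD, set per screening campaign, cut at about 16% in these data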;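 further: IDE supplied by intact live HEK cells; FP after avidin binding of uncleaved biotin substrate so inhibition keeps polarization high; 0% = DMSO wells and 100% = 60 µM reference IDE inhibitor Ii1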
TRPML3 ag = human mucolipin-3 channel agonism. Q8TDD5. HEK293 TRPML3-YFP, Fluo-8 calcium fluorescence; 100% = the carbachol control signal. activation, % at 3 µM. actives 0.29% (n = 220,000). AID 1448;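 active means activation above its plate's cutoff, the mean activation of the plate's test wells plus 3 SD, cut at about 12% in these data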;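 further: 0% = DMSO only wells and 100% = carbachol wells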
Target sequence (Q8TDD5 whole entry, looked up): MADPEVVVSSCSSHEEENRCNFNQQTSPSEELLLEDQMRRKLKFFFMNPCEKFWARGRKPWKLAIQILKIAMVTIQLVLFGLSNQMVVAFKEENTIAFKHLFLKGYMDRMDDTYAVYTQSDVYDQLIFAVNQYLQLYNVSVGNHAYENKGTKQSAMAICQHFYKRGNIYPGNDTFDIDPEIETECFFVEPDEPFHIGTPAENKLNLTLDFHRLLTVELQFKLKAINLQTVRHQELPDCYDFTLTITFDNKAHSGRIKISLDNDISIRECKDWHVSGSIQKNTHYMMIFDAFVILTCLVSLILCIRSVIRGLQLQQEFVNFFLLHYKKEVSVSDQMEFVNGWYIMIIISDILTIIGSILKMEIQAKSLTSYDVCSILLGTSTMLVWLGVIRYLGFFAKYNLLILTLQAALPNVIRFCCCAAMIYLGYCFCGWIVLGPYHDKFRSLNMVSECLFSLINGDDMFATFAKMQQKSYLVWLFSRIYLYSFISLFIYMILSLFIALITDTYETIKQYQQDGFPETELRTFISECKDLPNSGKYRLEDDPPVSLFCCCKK
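Material: TRPML3-YFP stable HEK293 cells | Dosing: One concentration, 3 µM nominal, 0.3% DMSO | Timing: 125 s total fluorescence read per well | Technique: Fluo-8 calcium dye fluorescence, ex 470-495, em 515-575 nm | Measure: Percent activation from peak-to-basal fluorescence ratio, scaled between DMSO and carbachol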
zfTRPN1 agonist = zebrafish TRPN1 (NompC) channel agonism. HEK293 zebrafish TRPN1-YFP, Fluo-8 calcium fluorescence; 100% = response to 87 µM carbachol. activation, % at 3 µM. AID 1424. actives 0.18% (n = 220,000);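 active means activation above its plate's cutoff, the mean activation of test wells on that plate plus 3 SD, cut at about 19% in these data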;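 further: 0% = DMSO alone and 100% = 87 µM carbachol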
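System: zebrafish TRPN1-YFP in HEK293 cells / Dosing: 3 µM single point / Timing: dye loading 1 h at 37 °C, then 30 min room temperature / Signal: Fluo-8 calcium fluorescence, excitation 470-495 nm, emission 515-575 nm / Read-out basis: percent activation from peak over basal fluorescence ratio, control-normalized / Control set: high carbachol 87 µM, low DMSO alone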
IDE act = boosts human insulin-degrading enzyme activity in HEK cells | activation, % at 5.96 µM | P14735 | actives 0.073% (n = 340,000) | FAbeta-B cleavage, fluorescence polarization; 0% vehicle, 100% cell-free pure enzyme wells;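 active means activation above the mean of all tested compounds plus 3 SD, set per screening campaign, cut at about 17% in these data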
TRPN1 counter = counter-screen for TRPML3 agonists: agonists of zebrafish TRPN1 channel; shares compounds with TRPML3 ag; HEK293 zebrafish TRPN1-YFP, Fluo-8 calcium fluorescence; scaled: carbachol wells 100%, DMSO wells 0%; activation, % at 3 µM; actives 10% (n = 310); AID 1525;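 active means mean activation over replicates above a set limit taken from the earlier TRPN1 channel primary screen, cut at about 19% in these data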;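 further: 100% = carbachol and 0% = 0.3% DMSO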
TRPML3 confirm = confirmation of human TRPML3 channel agonists; shares compounds with TRPML3 ag; actives 80% (n = 310); HEK293 TRPML3-YFP, Fluo-8 calcium fluorescence; 100% set by carbachol, 0% by DMSO; activation, % at 3 µM; AID 1526;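 active means activation above a set limit derived from the earlier primary screen, cut at about 12% in these data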
IDE inh confirm = cellular human IDE inhibition, confirmation. shares compounds with IDE cell inh. HEK cells, FAbetaB cleavage, fluorescence polarization. inhibition, % at 5.59 µM. actives 51% (n = 1,200);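 active means mean inhibition across triplicate wells above the cutoff set by the earlier primary insulin-degrading enzyme screen, cut at about 16% in these data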;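 further: 0% = DMSO wells and 100% = 60 µM reference IDE inhibitor Ii1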
HEK293 tox = counter-screen for IDE inhibitors: cytotoxicity in HEK cells; shares compounds with IDE cell inh; HEK293 cytotoxicity, ATP luminescence; inhibition, % at 5.59 µM; actives 28% (n = 1,200); in the data active means inhibition above about 22%;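 further: 0% = vehicle wells and 100% = reference cytotoxic drug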
An asterisk follows results filed as active; x = no result given. Most compounds without a hit are left out; they make up all but 0.63% or so of the library.

SMILES | IDE cell inh | TRPML3 ag | zfTRPN1 agonist | IDE act | IDE inh confirm | HEK293 tox | others
Cc1ccc2nc(-c3ccc(SCC(=O)N4CCc5ccccc54)nc3)[nH]c2c1 | 26.4* | 1.0 | 0.2 | -24.2 | 10.1 | 13.2
Cc1nnc(-c2ccccc2)c(=O)n1/N=C/c1c(O)ccc2ccccc12 | 53.5* | 13.2* | 14.6 | -59.4 | 39.8* | 57.4* | TRPN1 counter=1.9;TRPML3 confirm=0.8
C=CCN1C=CC(=C/C=C(/C#N)C(=O)OCC)C=C1 | 43.5* | 11.8* | 16.2 | -43.4 | 63.1* | 11.3 | TRPN1 counter=17.7;TRPML3 confirm=14.4*
COC(C/C=C/[C@H](O)[C@@H](C)OCc1ccccc1)OC | 4.3 | x | x | 0.4 | x | x
CCCCOc1ncnc2c1[nH]c1ccc(OC)cc12 | 21.3* | 0.3 | 1.4 | x | 2.9 | 37.9*
Cc1c(O)c2c3c(cccc3c1O)C(=O)N(c1ccccc1)C2=O | 60.3* | 7.1 | 10.8 | -54.0 | 86.6* | 9.2
COc1ccc(C(C[N+](=O)[O-])c2c(-c3ccccc3)cc3ccccn23)cc1OC (configuration not stated) | 5.3 | 0.4 | -0.1 | -2.8 | x | x
CN1CCS/C1=C/C=C1\SC(=S)N(CC(=O)O)C1=O | 59.8* | 10.0 | 21.3* | -96.8 | 74.6* | 5.9
COc1cccc(OC)c1C(=O)Nc1ccccc1N1CCCCC1 | 9.4 | x | x | 6.2 | x | x
CCOC(=O)N1CCN(c2ncnc3c2[nH]c2ccc(F)cc23)CC1 | 61.9* | 3.3 | 7.0 | -54.3 | 52.3* | 58.5*
Cc1ccc(CSc2ccc(S(=O)(=O)N3CCCC3)cn2)cc1 | 6.9 | x | x | 2.8 | x | x
Cc1ccc(C(=O)/C=C/N(C)C)o1 | 5.5 | 2.1 | 7.1 | 6.8 | x | x
CNC(=O)c1c(NC(=O)c2ccc(S(=O)(=O)N3CCCC3)cc2)sc2c1CCN(C(C)C)C2 | 43.5* | x | x | x | 6.4 | 16.5
CCCCOc1ncnc2c1[nH]c1ccc(F)cc12 | 29.7* | 2.8 | 9.5 | -30.9 | 12.3 | 69.8*
CCN1CCN(Cc2c(O)ccc3c2O/C(=C\C=C\c2ccccc2OC)C3=O)CC1 | 31.7* | 5.4 | 7.8 | -36.1 | 55.3* | 8.2
Cc1cc(S(=O)(=O)N2CCN(c3ccccc3C)CC2)ccc1F | 4.6 | 1.6 | -1.5 | 0.0 | x | x
COc1cnc(-c2cccc(C(F)(F)F)c2)[nH]c1=O | 8.7 | 0.4 | 0.4 | 1.2 | x | x
NC(=O)CSC1=N/C(=C\c2ccco2)C(=O)N1c1ccc(OC(F)F)cc1 | -1.2 | 0.6 | 2.1 | 4.1 | x | x
Cc1csc(NC(=O)c2cc3c(s2)-c2ccccc2OC3)n1 | -0.1 | 2.6 | 4.2 | -0.2 | x | x
CCc1ccc(C(=O)N/N=C/c2ccc(Cl)cc2Cl)nc1 | 17.6* | -0.3 | -1.2 | x | 9.7 | 8.0
COc1ccc(/C=C/C(=O)O)cc1S(=O)(=O)N1CCCC1 | 0.2 | x | x | 2.3 | x | x
O=c1nc(/C=C/c2ccc(-c3ccc(F)cc3)o2)cc(C(F)(F)F)[nH]1 | 5.1 | 1.7 | 0.8 | x | x | x
CS(=O)(=O)c1ccc(C(=O)NCC2(N3CCCCC3)CCCCC2)cc1 | 16.2* | 0.5 | 2.0 | 0.4 | 5.6 | 10.1
CCOc1cc(/C=C/C(=O)c2ccc(OC)c(CN3CCOCC3)c2)cc(Br)c1O | 94.2* | x | x | -74.5 | 149.7* | 22.2*
COc1ccc(C)cc1S(=O)(=O)N(C)CC(=O)NC1CCCCC1 | -6.3 | -0.2 | -0.9 | -6.0 | x | x
Cc1ccc(OCCSc2nnc(-c3cccs3)n2C)cc1 | 20.2* | 0.1 | 0.3 | -19.7 | 7.6 | 6.5
CC(C)/C=C1\CC/C(=C\c2ccc(N(C)C)cc2)C1=O | 67.6* | 7.9 | 22.2* | -177.0 | 144.2* | 13.2

From PubChem
